# Experimental data reported in the M2OR odorant receptor database.
# Substitutions are numbered along the chain they refer to.
# Experiments:
# Details in all cases: stereoisomer not certain
# OR7G2 = system: T1, OR7G2
# T1 sequence (whole entry): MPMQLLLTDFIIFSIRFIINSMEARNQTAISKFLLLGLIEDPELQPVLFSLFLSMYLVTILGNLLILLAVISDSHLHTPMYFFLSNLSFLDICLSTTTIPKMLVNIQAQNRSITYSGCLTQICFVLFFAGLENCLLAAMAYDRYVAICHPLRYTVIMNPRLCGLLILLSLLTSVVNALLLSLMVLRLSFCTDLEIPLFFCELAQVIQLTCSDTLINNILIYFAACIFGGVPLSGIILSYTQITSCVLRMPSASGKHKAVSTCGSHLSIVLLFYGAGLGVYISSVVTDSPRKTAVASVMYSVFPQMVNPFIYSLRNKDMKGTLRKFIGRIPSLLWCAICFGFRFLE
# Procedure, shortened: (§1)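 Whether a receptor–molecule pair is responsive (active) rests on the original authors' judgment that its measured signal was statistically different from baseline. Pairs without that judgment are non-responsive (inactive). Sources used varied assay methods, commonly transient luciferase assays in mammalian cell lines.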
# OR7G3 (Homo sapiens) = biological target: T2, OR7G3 (Homo sapiens) (UniProt Q8NG95)
# T2 sequence (whole entry): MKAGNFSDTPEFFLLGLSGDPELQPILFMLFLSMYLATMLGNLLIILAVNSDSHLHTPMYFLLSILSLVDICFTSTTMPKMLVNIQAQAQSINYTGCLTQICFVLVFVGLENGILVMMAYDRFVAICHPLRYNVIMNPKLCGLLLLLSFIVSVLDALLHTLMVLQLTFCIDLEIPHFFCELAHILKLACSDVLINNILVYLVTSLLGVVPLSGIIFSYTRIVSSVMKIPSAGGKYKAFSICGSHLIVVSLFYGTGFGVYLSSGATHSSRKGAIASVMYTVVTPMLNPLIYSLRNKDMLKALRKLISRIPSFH
# Procedure, shortened: as §1
# OR7G3 M29V = system: T3, OR7G3 M29V
# T3 sequence (whole entry): T2 sequence (whole entry) with M29V
# Procedure, shortened: as §1
# OR8A1 (Homo sapiens) = biological target: T4, OR8A1 (Homo sapiens) (UniProt Q8NGG7)
# T4 sequence (whole entry): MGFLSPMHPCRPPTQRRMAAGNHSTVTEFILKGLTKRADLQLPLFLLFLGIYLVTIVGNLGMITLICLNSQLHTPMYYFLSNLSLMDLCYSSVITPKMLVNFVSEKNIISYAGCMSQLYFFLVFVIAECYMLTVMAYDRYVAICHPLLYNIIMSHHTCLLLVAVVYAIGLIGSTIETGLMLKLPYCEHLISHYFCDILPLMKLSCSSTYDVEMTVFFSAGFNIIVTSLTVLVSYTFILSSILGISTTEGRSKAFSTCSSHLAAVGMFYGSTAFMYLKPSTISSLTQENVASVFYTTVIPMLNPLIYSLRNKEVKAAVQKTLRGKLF
# Procedure, shortened: as §1
# OR8B12 (Homo sapiens) = biological target: T5, OR8B12 (Homo sapiens) (UniProt Q8NGG6)
# T5 sequence (whole entry): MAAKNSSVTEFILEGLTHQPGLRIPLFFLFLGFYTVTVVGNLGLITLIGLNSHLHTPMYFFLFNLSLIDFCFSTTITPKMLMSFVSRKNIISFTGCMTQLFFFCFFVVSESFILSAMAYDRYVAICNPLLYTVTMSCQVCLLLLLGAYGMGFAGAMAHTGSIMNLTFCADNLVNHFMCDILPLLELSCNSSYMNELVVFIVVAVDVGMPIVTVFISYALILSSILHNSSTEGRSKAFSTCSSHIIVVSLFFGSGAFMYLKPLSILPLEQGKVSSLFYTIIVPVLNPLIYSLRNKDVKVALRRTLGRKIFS
# Procedure, shortened: as §1
# OR8B2 (Homo sapiens) = biological target: T6, OR8B2 (Homo sapiens) (UniProt Q96RD0)
# T6 sequence (whole entry): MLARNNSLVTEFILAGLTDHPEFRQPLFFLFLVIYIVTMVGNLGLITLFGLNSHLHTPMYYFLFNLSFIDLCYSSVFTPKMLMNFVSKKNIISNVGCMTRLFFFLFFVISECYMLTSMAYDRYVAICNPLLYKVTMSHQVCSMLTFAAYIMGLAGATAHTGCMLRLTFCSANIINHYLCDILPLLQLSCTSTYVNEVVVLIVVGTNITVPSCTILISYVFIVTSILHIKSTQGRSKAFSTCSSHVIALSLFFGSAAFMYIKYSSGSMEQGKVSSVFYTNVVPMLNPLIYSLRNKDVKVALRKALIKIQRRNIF
# Procedure, shortened: as §1
# OR8B2 L164F = system: T7, OR8B2 L164F
# T7 sequence (whole entry): T6 sequence (whole entry) with L164F
# Procedure, shortened: as §1
# OR8B2 S273F = system: T8, OR8B2 S273F
# T8 sequence (whole entry): T6 sequence (whole entry) with S273F
# Procedure, shortened: as §1
# OR8B3 (Homo sapiens) = biological target: T9, OR8B3 (Homo sapiens) (UniProt Q8NGG8)
# T9 sequence (whole entry): T6 sequence (whole entry) with R24Q, I34V, T47I, N94Y, R100Q, T205I, T208M
# Procedure, shortened: as §1
# OR8B3 H20R Q24R M114I = system: T10, OR8B3 H20R Q24R M114I
# T10 sequence (whole entry): T6 sequence (whole entry) with H20R, I34V, T47I, N94Y, R100Q, M114I, T205I, T208M
# Procedure, shortened: as §1
# OR8B3 H20R Q24R Y113H = system: T11, OR8B3 H20R Q24R Y113H
# T11 sequence (whole entry): T6 sequence (whole entry) with H20R, I34V, T47I, N94Y, R100Q, Y113H, T205I, T208M
# Procedure, shortened: as §1
# OR8B3 H20R Q24R = system: T12, OR8B3 H20R Q24R
# T12 sequence (whole entry): T6 sequence (whole entry) with H20R, I34V, T47I, N94Y, R100Q, T205I, T208M
# Procedure, shortened: as §1
# OR8B4 (Homo sapiens) = biological target: T13, OR8B4 (Homo sapiens) (UniProt Q96RC9)
# T13 sequence (whole entry): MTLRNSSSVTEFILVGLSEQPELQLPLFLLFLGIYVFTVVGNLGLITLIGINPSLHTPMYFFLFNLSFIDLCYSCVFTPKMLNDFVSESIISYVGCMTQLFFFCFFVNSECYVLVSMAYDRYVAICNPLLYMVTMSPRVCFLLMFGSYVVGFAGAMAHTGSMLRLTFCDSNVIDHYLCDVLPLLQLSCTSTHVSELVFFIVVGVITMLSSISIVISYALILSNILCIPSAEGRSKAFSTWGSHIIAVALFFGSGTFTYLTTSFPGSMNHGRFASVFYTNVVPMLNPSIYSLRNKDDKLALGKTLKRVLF
# Procedure, shortened: as §1
# OR8B4 = system: T14, OR8B4
# T14 sequence (whole entry): T13 sequence (whole entry) with E22G
# Procedure, shortened: as §1
# OR8B8 (Homo sapiens) = biological target: T15, OR8B8 (Homo sapiens) (UniProt Q15620)
# T15 sequence (whole entry): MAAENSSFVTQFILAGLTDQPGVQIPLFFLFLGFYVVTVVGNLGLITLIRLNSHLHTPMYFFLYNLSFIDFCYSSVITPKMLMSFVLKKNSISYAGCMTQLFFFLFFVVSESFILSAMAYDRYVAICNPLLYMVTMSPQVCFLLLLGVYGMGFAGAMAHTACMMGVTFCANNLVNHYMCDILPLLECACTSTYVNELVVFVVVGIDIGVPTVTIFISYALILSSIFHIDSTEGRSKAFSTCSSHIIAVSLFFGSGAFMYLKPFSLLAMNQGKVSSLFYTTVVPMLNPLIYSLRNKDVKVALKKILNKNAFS
# Procedure, shortened: as §1
# OR8B8 L101P = system: T16, OR8B8 L101P
# T16 sequence (whole entry): T15 sequence (whole entry) with L101P
# Procedure, shortened: as §1
# OR8D1 (Homo sapiens) = biological target: T17, OR8D1 (Homo sapiens) (UniProt Q8WZ84)
# T17 sequence (whole entry): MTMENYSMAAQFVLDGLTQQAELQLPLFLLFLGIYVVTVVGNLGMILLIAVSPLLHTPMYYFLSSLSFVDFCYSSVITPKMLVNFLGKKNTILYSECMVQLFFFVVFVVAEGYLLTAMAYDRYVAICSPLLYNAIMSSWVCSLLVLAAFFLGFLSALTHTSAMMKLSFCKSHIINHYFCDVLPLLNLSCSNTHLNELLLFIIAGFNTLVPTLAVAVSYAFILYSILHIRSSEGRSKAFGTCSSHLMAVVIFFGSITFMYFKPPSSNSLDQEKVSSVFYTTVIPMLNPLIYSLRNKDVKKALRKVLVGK
# Procedure, shortened: as §1
# OR8D1 C127G L194P = system: T18, OR8D1 C127G L194P
# T18 sequence (whole entry): T17 sequence (whole entry) with C127G, L194P
# Procedure, shortened: as §1
# OR8D1 L194P = system: T19, OR8D1 L194P
# T19 sequence (whole entry): T17 sequence (whole entry) with L194P
# Procedure, shortened: as §1
# OR7G2 (Homo sapiens) = biological target: T20, OR7G2 (Homo sapiens) (UniProt Q8NG99)
# T20 sequence (whole entry): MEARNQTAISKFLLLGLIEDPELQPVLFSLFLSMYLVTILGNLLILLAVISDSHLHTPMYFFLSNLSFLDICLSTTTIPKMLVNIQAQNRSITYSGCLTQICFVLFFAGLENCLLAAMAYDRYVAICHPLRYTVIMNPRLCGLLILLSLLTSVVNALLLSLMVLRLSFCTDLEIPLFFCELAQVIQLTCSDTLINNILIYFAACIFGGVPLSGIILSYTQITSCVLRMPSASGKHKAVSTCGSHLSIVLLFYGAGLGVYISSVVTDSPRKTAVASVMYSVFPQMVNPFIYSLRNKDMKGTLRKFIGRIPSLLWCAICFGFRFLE
# Procedure, shortened: as §1
# 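Also: active if original authors judged signal statistically different from baseline.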
compound,measurement,setting,value
CC1=NC(C)C(C)S1 (stereo not given),odorant receptor agonist call,OR7G2,inactive
same,odorant receptor agonist call,OR7G3 (Homo sapiens),inactive
same,odorant receptor agonist call,OR7G3 M29V,inactive
same,odorant receptor agonist call,OR8A1 (Homo sapiens),inactive
same,odorant receptor agonist call,OR8B12 (Homo sapiens),inactive
same,odorant receptor agonist call,OR8B2 (Homo sapiens),inactive
same,odorant receptor agonist call,OR8B2 L164F,inactive
same,odorant receptor agonist call,OR8B2 S273F,inactive
same,odorant receptor agonist call,OR8B3 (Homo sapiens),inactive
same,odorant receptor agonist call,OR8B3 H20R Q24R M114I,inactive
same,odorant receptor agonist call,OR8B3 H20R Q24R Y113H,inactive
same,odorant receptor agonist call,OR8B3 H20R Q24R,inactive
same,odorant receptor agonist call,OR8B4 (Homo sapiens),inactive
same,odorant receptor agonist call,OR8B4,inactive
same,odorant receptor agonist call,OR8B8 (Homo sapiens),inactive
same,odorant receptor agonist call,OR8B8 L101P,inactive
same,odorant receptor agonist call,OR8D1 (Homo sapiens),inactive
same,odorant receptor agonist call,OR8D1 C127G L194P,inactive
same,odorant receptor agonist call,OR8D1 L194P,inactive
CC(=O)O,odorant receptor agonist call,OR8D1 (Homo sapiens),inactive
CC1=C(O)C(=O)OC1C (stereo not given),odorant receptor agonist call,OR7G2,inactive
same,odorant receptor agonist call,OR7G3 (Homo sapiens),inactive
same,odorant receptor agonist call,OR7G3 M29V,inactive
same,odorant receptor agonist call,OR8A1 (Homo sapiens),inactive
same,odorant receptor agonist call,OR8B12 (Homo sapiens),inactive
same,odorant receptor agonist call,OR8B2 (Homo sapiens),inactive
same,odorant receptor agonist call,OR8B2 L164F,inactive
same,odorant receptor agonist call,OR8B2 S273F,inactive
same,odorant receptor agonist call,OR8B3 (Homo sapiens),inactive
same,odorant receptor agonist call,OR8B3 H20R Q24R M114I,inactive
same,odorant receptor agonist call,OR8B3 H20R Q24R Y113H,inactive
same,odorant receptor agonist call,OR8B3 H20R Q24R,inactive
same,odorant receptor agonist call,OR8B4 (Homo sapiens),inactive
same,odorant receptor agonist call,OR8B4,inactive
same,odorant receptor agonist call,OR8B8 (Homo sapiens),inactive
same,odorant receptor agonist call,OR8B8 L101P,inactive
same,odorant receptor agonist call,OR8D1 (Homo sapiens),active
same,odorant receptor agonist call,OR8D1 C127G L194P,inactive
same,odorant receptor agonist call,OR8D1 L194P,inactive
CCCCCC1CCC(=O)O1 (stereo not given),odorant receptor agonist call,OR8D1 (Homo sapiens),inactive
CCCCCCC=CCCC=O,odorant receptor agonist call,OR7G2 (Homo sapiens),inactive
same,odorant receptor agonist call,OR7G3 (Homo sapiens),inactive
same,odorant receptor agonist call,OR7G3 M29V,inactive
same,odorant receptor agonist call,OR8A1 (Homo sapiens),inactive
same,odorant receptor agonist call,OR8B12 (Homo sapiens),inactive
same,odorant receptor agonist call,OR8B2 (Homo sapiens),inactive
same,odorant receptor agonist call,OR8B2 L164F,inactive
same,odorant receptor agonist call,OR8B2 S273F,inactive
same,odorant receptor agonist call,OR8B3 (Homo sapiens),inactive
same,odorant receptor agonist call,OR8B3 H20R Q24R M114I,inactive
same,odorant receptor agonist call,OR8B3 H20R Q24R Y113H,inactive
same,odorant receptor agonist call,OR8B3 H20R Q24R,inactive
same,odorant receptor agonist call,OR8B4 (Homo sapiens),inactive
same,odorant receptor agonist call,OR8B4,inactive
same,odorant receptor agonist call,OR8B8 (Homo sapiens),inactive
same,odorant receptor agonist call,OR8B8 L101P,inactive
same,odorant receptor agonist call,OR8D1 (Homo sapiens),inactive
same,odorant receptor agonist call,OR8D1 C127G L194P,inactive
SCc1cccs1,odorant receptor agonist call,OR8D1 (Homo sapiens),inactive
CCOC(C)=O,odorant receptor agonist call,OR8D1 (Homo sapiens),inactive
